Data published in ChEMBL document CHEMBL4477241, “Structure-Activity Relationship Studies for Enhancer of Zeste Homologue 2 (EZH2) and Enhancer of Zeste Homologue 1 (EZH1) Inhibitors” (J Med Chem, 2016).

What was measured:
[1] = target: Histone-lysine N-methyltransferase EZH2 (Homo sapiens, UniProt O75530+Q15022+Q15910); assay: Inhibition of EZH2 histone methyltransferase activity of EZH2/EED/SUZ12 protein complex (unknown origin) using histone H3 peptide as substrate (21 to 44 residues) in presence of [3H]-S-adenosylmethionine after 2 hrs by scintillation proximity assay
Sequence of Histone-lysine N-methyltransferase EZH2 (Q15910 whole entry, the tested form may be a part, one chain of several): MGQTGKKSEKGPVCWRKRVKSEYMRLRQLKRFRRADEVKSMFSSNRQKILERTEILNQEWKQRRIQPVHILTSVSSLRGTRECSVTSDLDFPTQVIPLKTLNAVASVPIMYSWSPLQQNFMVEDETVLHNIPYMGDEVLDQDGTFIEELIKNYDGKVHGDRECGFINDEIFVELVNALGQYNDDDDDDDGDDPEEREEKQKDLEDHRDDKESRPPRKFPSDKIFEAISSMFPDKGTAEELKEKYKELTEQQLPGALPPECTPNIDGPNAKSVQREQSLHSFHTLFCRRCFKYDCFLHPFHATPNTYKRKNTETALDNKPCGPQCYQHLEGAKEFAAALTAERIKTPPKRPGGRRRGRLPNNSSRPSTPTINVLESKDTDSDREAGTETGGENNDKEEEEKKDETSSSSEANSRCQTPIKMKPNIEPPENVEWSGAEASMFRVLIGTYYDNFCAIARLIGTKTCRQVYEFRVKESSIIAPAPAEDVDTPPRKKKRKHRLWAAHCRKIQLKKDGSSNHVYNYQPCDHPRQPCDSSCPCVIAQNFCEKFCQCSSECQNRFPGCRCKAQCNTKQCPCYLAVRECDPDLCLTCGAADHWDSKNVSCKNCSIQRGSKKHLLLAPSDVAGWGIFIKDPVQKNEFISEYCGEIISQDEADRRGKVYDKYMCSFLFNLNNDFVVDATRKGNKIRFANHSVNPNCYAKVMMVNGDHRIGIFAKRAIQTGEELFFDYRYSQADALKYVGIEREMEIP
Outline: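 20 nM EZH2 trimeric complex with 2 μM 3H-SAM and 1 μM biotinylated H3(21–44) in 20 mM Tris-HCl pH 8, 5 mM DTT, 0.01% Triton X-100. Incubated 1 h at 23 °C, quenched with guanidine hydrochloride, then 2 h streptavidin flash-plate capture. Activity scaled between no-compound and no-enzyme counts.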

[2] = target: T1, Histone-lysine N-methyltransferase EZH1 (Homo sapiens, UniProt Q92800); assay: Inhibition of EZH1 histone methyltransferase activity of EZH1/EED/SUZ12/RBBP4/AEBP2 protein complex (unknown origin) using histone H3 peptide as substrate (21 to 44 residues) in presence of [3H]-S-adenosylmethionine after 2 hrs by scintillation proximity assay
T1 sequence (Q92800 whole entry): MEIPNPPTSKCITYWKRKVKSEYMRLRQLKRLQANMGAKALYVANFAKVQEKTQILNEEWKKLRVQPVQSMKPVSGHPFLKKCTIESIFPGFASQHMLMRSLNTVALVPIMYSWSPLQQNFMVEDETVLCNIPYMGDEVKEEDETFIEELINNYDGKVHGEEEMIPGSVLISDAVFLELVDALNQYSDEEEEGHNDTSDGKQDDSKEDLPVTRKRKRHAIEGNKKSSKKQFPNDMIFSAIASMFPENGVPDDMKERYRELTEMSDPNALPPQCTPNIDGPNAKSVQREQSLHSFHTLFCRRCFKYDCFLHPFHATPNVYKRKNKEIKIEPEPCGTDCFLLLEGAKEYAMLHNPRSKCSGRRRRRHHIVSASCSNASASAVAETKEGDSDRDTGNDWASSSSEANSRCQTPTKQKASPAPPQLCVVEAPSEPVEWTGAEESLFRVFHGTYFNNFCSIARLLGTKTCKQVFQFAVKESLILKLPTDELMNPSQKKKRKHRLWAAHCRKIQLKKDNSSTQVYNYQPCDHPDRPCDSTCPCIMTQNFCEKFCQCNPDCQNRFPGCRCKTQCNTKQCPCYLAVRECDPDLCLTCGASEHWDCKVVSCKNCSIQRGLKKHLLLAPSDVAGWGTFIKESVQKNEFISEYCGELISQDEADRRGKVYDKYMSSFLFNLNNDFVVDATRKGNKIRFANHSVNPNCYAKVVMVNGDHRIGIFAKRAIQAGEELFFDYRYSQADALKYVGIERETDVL
Outline: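 10 nM EZH1 pentameric complex with 4 μM 3H-SAM and 1 μM biotinylated H3(21–44) in 20 mM Tris-HCl pH 8, 5 mM DTT, 0.01% Triton X-100. Reaction run 1 h at 23 °C, stopped with guanidine hydrochloride, then captured 2 h on a streptavidin flash plate. Counts normalized to no-compound (100%) and no-enzyme (0%) controls.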

Compound	IC50 [1] [nM]	IC50 [2] [nM]
CCCc1cc(C)[nH]c(=O)c1CNC(=O)c1cc(N2CCCNCC2)cc2c1cnn2C(C)C	42	> 2500
CCCc1cc(C)[nH]c(=O)c1CNC(=O)c1cc(NC2CCNCC2)cc2c1cnn2C(C)C	26	> 1250
CCc1cc(C)[nH]c(=O)c1CNC(=O)c1cc(-c2ccc(N3CCN(C(C)C)CC3)nc2)cc2c1cnn2C(C)C	12	810
CCCCc1cc(C)[nH]c(=O)c1CNC(=O)c1cc(-c2ccc(N3CCN(C(C)C)CC3)nc2)cc2c1cnn2C(C)C	< 10	160
CCCc1cc(C)[nH]c(=O)c1CNC(=O)c1cc(C2CCNCC2)cc2c1cnn2C(C)C	11	613
CCCc1cc(C)[nH]c(=O)c1CNC(=O)c1cc(N2CCNCC2)cc2c1cnn2C(C)C	17	880
CCCc1cc(C)[nH]c(=O)c1CNC(=O)c1cc(Br)cc2c1cnn2C(C)C	35	> 5000
